Measured values reported in ChEMBL document CHEMBL3272156, “(Vinylaryloxy)acetic acids. A new class of diuretic agents. 4. Various ((2-substituted and 2,2-disubstituted vinyl)aryloxy)acetic acids” (1976).

Tests used:
[1] = test system: Canis familiaris; assay: Diuretic activity in mongrel dog anesthetized with sodium pentobarbital assessed as urine Na+ level at 10 mg/kg, iv measured after 15 to 45 mins post dose (reference value: 3 to 44 uequiv/min); type: functional, Canis lupus familiaris
How it was run: (§1)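 Dogs given compound iv as the Na salt in water; clearance procedure per ref 1. Baseline is the mean of two 15-min clearance periods before dosing. Response is the mean of two consecutive 15-min periods of maximal Na+ excretion, usually 15–45 min after dosing. Values are from single representative experiments in a series of three or four dogs.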

[2] = test system: Canis familiaris; assay: Diuretic activity in mongrel dog anesthetized with sodium pentobarbital assessed as urine K+ level at 10 mg/kg, iv measured after 15 to 45 mins post dose (reference value: 10 to 44 uequiv/min); type: functional, Canis lupus familiaris; how it was run: as §1
[3] = test system: Canis familiaris; assay: Diuretic activity in mongrel dog anesthetized with sodium pentobarbital assessed as urine Cl- level at 10 mg/kg, iv measured after 15 to 45 mins post dose (reference value: 0 to 30 uequiv/min); type: functional, Canis lupus familiaris; how it was run: as §1
[4] = test system: Canis familiaris; assay: Diuretic activity in mongrel dog anesthetized with sodium pentobarbital assessed as urine volume at 10 mg/kg, iv measured after 15 to 45 mins post dose (reference value: 1 to 5 ml/min); type: functional, Canis lupus familiaris; how it was run: as §1
[5] = test system: Canis familiaris; assay: Diuretic activity in mongrel dog […] assessed as urine Na+ level per 6 hrs at 10 mg/kg, po as gelatin capsules (reference value: 2 equiv/6 hrs); type: functional, Canis lupus familiaris
How it was run: (§2)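 Trained female mongrel dogs (8–10 kg) given 100 ml water the day before and fasted overnight. On test day they received 250 ml water orally, then 500 ml 1 h later. One hour after that, bladders were catheter-emptied and compound or placebo was given orally in gelatin capsules. Dogs were kept in metabolism cages, and spontaneous urine was pooled with catheter urine at 6 h. Volume and Na+, K+ and Cl− were measured; results are averages per dog group.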

[6] = test system: Canis familiaris; assay: Diuretic activity in mongrel dog […] assessed as urine K+ level per 6 hrs at 10 mg/kg, po as gelatin capsules (reference value: 1 equiv/6 hrs); type: functional, Canis lupus familiaris; how it was run: as §2
[7] = test system: Canis familiaris; assay: Diuretic activity in mongrel dog […] assessed as urine Cl- level per 6 hrs at 10 mg/kg, po as gelatin capsules (reference value: 2 equiv/6 hrs); type: functional, Canis lupus familiaris; how it was run: as §2
[8] = test system: Canis familiaris; assay: Diuretic activity in mongrel dog […] assessed as urine Na+ level per 6 hrs at 1 mg/kg, po as gelatin capsules (reference value: 2 equiv/6 hrs); type: functional, Canis lupus familiaris; how it was run: as §2
[9] = test system: Canis familiaris; assay: Diuretic activity in mongrel dog […] assessed as urine K+ level per 6 hrs at 1 mg/kg, po as gelatin capsules (reference value: 1 equiv/6 hrs); type: functional, Canis lupus familiaris; how it was run: as §2
[10] = test system: Canis familiaris; assay: Diuretic activity in mongrel dog […] assessed as urine Cl- level per 6 hrs at 1 mg/kg, po as gelatin capsules (reference value: 2 equiv/6 hrs); type: functional, Canis lupus familiaris; how it was run: as §2
[11] = test system: Canis familiaris; assay: Diuretic activity in mongrel dog […] assessed as urine Na+ level per 6 hrs at 0.3 mg/kg, po as gelatin capsules (reference value: 2 equiv/6 hrs); type: functional, Canis lupus familiaris; how it was run: as §2
[12] = test system: Canis familiaris; assay: Diuretic activity in mongrel dog […] assessed as urine K+ level per 6 hrs at 0.3 mg/kg, po as gelatin capsules (reference value: 1 equiv/6 hrs); type: functional, Canis lupus familiaris; how it was run: as §2
[13] = test system: Canis familiaris; assay: Diuretic activity in mongrel dog assessed as urine Cl- level per 6 hrs at 0.3 mg/kg, po as gelatin capsules (reference value: 2 equiv/6 hrs)
[14] = test system: Canis familiaris; assay: Diuretic activity in mongrel dog anesthetized with sodium pentobarbital assessed as urine Na+ level at 5 mg/kg, iv measured after 15 to 45 mins post dose (reference value: 3 to 44 uequiv/min); type: functional, Canis lupus familiaris; how it was run: as §1
[15] = test system: Canis familiaris; assay: Diuretic activity in mongrel dog anesthetized with sodium pentobarbital assessed as urine K+ level at 5 mg/kg, iv measured after 15 to 45 mins post dose (reference value: 10 to 44 uequiv/min); type: functional, Canis lupus familiaris; how it was run: as §1
[16] = test system: Canis familiaris; assay: Diuretic activity in mongrel dog anesthetized with sodium pentobarbital assessed as urine Cl- level at 5 mg/kg, iv measured after 15 to 45 mins post dose (reference value: 0 to 30 uequiv/min); type: functional, Canis lupus familiaris; how it was run: as §1
[17] = test system: Canis familiaris; assay: Diuretic activity in mongrel dog anesthetized with sodium pentobarbital assessed as urine volume at 5 mg/kg, iv measured after 15 to 45 mins post dose (reference value: 1 to 5 ml/min); type: functional, Canis lupus familiaris; how it was run: as §1
[18] = test system: Canis familiaris; assay: Diuretic activity in mongrel dog anesthetized with sodium pentobarbital assessed as urine Na+ level at 1 mg/kg, iv measured after 15 to 45 mins post dose (reference value: 3 to 44 uequiv/min); type: functional, Canis lupus familiaris; how it was run: as §1
[19] = test system: Canis familiaris; assay: Diuretic activity in mongrel dog anesthetized with sodium pentobarbital assessed as urine K+ level at 1 mg/kg, iv measured after 15 to 45 mins post dose (reference value: 10 to 44 uequiv/min); type: functional, Canis lupus familiaris; how it was run: as §1
[20] = test system: Canis familiaris; assay: Diuretic activity in mongrel dog anesthetized with sodium pentobarbital assessed as urine Cl- level at 1 mg/kg, iv measured after 15 to 45 mins post dose (reference value: 0 to 30 uequiv/min); type: functional, Canis lupus familiaris; how it was run: as §1
[21] = test system: Canis familiaris; assay: Diuretic activity in mongrel dog anesthetized with sodium pentobarbital assessed as urine volume at 1 mg/kg, iv measured after 15 to 45 mins post dose (reference value: 1 to 5 ml/min); type: functional, Canis lupus familiaris; how it was run: as §1

SMILES	Activity [1]	Activity [2]	Activity [3]	Activity [4]	further results
N#CC(C#N)=Cc1ccc(OCC(=O)O)cc1Cl	14 uEq/min	34 uEq/min	14 uEq/min	2 mL/min	–
N#C/C(=C\c1ccc(OCC(=O)O)c(Cl)c1Cl)C(=O)O	38 uEq/min	32 uEq/min	29 uEq/min	1 mL/min	–
N#C/C(=C\c1ccc(OCC(=O)O)c(Cl)c1Cl)C(N)=O	180 uEq/min	35 uEq/min	88 uEq/min	4 mL/min	–
O=C(O)COc1ccc(/C=C(/C(=O)Oc2ccccc2)S(=O)(=O)Oc2ccccc2)c(Cl)c1Cl	–	–	–	–	Activity [5]: 6 equiv; Activity [6]: 2 equiv; Activity [7]: 6 equiv
O=C(O)COc1ccc(/C=C2\C(=O)C3CCN2CC3)c(Cl)c1Cl	172 uEq/min	70 uEq/min	115 uEq/min	4 mL/min	–
C=C(CC)C(=O)c1ccc(OCC(=O)O)c(Cl)c1Cl [ETHACRYNIC ACID]	–	–	–	–	Activity [8]: 21 equiv; Activity [9]: 5 equiv; Activity [10]: 26 equiv; Activity [11]: 8 equiv; Activity [12]: 2 equiv; Activity [13]: 10 equiv
NC(=O)C(=Cc1ccc(OCC(=O)O)c(Cl)c1Cl)C(N)=O	195 uEq/min	86 uEq/min	145 uEq/min	3 mL/min	–
CCOC(=O)C(=Cc1ccc(OCC(=O)O)c(Cl)c1Cl)C(=O)OCC	–	–	–	–	Activity [14]: 313 uEq/min; Activity [15]: 113 uEq/min; Activity [16]: 261 uEq/min; Activity [17]: 4 mL/min; Activity [18]: 200 uEq/min; Activity [19]: 54 uEq/min; Activity [20]: 198 uEq/min; Activity [21]: 2 mL/min
N#CC(C#N)=Cc1ccc(OCC(=O)O)c(Cl)c1Cl	736 uEq/min	100 uEq/min	665 uEq/min	5 mL/min	–
